Source: ChEMBL document CHEMBL3286113, “New potent antibacterial oxazolidinone (MRX-I) with an improved class safety profile” (J Med Chem, 2014)
Values after ≈ are worked out from the molar mass of the structure shown. One block for each compound: values may come before it.

Columns and labels:
Staphylococcus aureus [1] = assay: Antibacterial activity against Staphylococcus aureus; format: functional
Rattus norvegicus [2] = assay: Toxicity in female rat assessed as effect on WBC count at 100 mg/kg/day, po bid administered for 4 weeks (reference value: 3.66 x 10^9/L); format: organism-based; design: route oral; details: in vivo, 672 h
Rattus norvegicus [3] = assay: Toxicity in female rat assessed as effect on RBC count at 100 mg/kg/day, po bid administered for 4 weeks (reference value: 7.28 x 10^12/L); format: organism-based; design: route oral; details: in vivo, 672 h
Rattus norvegicus [4] = assay: Toxicity in female rat assessed as effect on hemoglobin level at 100 mg/kg/day, po bid administered for 4 weeks (reference value: 141.8 g/L); format: organism-based; design: route oral; details: in vivo, 672 h
Rattus norvegicus [5] = assay: Toxicity in female rat assessed as effect on hematocrit level at 100 mg/kg/day, po bid administered for 4 weeks (reference value: 39.08%); format: organism-based; design: route oral; details: in vivo, 672 h
Rattus norvegicus [6] = assay: Toxicity in female rat assessed as effect on mean corpuscular volume at 100 mg/kg/day, po bid administered for 4 weeks (reference value: 53.72 fL); format: organism-based; design: route oral; details: in vivo, 672 h
Rattus norvegicus [7] = assay: Toxicity in female rat assessed as effect on mean corpuscular hemoglobin level at 100 mg/kg/day, po bid administered for 4 weeks (reference value: 19.5 pg); format: organism-based; design: route oral; details: in vivo, 672 h
Rattus norvegicus [8] = assay: Toxicity in female rat assessed as effect on platelet count at 100 mg/kg/day, po bid administered for 4 weeks (reference value: 654.6 x 10^9/L); format: organism-based; design: route oral; details: in vivo, 672 h
Rattus norvegicus [9] = assay: Toxicity in female rat assessed as effect on neutrophil count at 100 mg/kg/day, po bid administered for 4 weeks (reference value: 22.4%); format: organism-based; design: route oral; details: in vivo, 672 h
Rattus norvegicus [10] = assay: Toxicity in female rat assessed as effect on lymphocyte count at 100 mg/kg/day, po bid administered for 4 weeks (reference value: 74.8%); format: organism-based; design: route oral; details: in vivo, 672 h
Rattus norvegicus [11] = assay: Toxicity in female rat assessed as effect on reticulocyte count at 100 mg/kg/day, po bid administered for 4 weeks (reference value: 1.48%); format: organism-based; design: route oral; details: in vivo, 672 h
[12] = molecular target: T1, Amine oxidase [flavin-containing] A (Homo sapiens, UniProt P21397); assay: Inhibition of MAO-A (unknown origin) using tyramine as substrate after 30 to 60 mins by fluorescence plate reader analysis
T1 sequence (P21397 whole entry): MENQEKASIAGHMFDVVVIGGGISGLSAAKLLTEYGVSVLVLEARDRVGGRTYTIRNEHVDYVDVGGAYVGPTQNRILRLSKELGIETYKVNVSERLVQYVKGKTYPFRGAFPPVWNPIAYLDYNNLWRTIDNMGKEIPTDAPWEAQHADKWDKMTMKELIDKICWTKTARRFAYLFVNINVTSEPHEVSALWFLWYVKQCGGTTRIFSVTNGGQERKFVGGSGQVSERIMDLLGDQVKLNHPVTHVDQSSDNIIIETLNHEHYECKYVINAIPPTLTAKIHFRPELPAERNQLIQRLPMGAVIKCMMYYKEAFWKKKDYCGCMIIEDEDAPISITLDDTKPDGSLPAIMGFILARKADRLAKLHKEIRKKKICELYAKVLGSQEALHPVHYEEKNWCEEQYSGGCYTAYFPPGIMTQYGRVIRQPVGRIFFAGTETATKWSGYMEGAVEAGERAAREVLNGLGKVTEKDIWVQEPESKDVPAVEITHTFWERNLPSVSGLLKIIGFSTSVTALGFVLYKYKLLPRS

Staphylococcus aureus [13] = assay: Antibacterial activity against Staphylococcus aureus by agar dilution method; format: functional
Method in brief: (§1)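 MIC determined by agar dilution across S. aureus/MRSA isolates; MIC90 is the concentration inhibiting 90% of strains tested.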

Staphylococcus aureus [14] = assay: Antibacterial activity against Staphylococcus aureus in po dosed mouse septicemia model; format: functional
[15] = Myelosuppression activity against human CD34-positive blood stem/progenitor cells assessed as growth inhibition after 9 to 10 days by CellTiter-Glo luminescent assay
Staphylococcus aureus [16] = assay: Antibacterial activity against methicillin-resistant Staphylococcus aureus by broth microdilution method; format: functional
Method in brief: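 MIC determined against methicillin-resistant S. aureus strain SAU1009.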

Staphylococcus aureus [17] = assay: Antibacterial activity against methicillin-sensitive Staphylococcus aureus; format: functional
[18] = test system: Staphylococcus epidermidis; assay: Antibacterial activity against methicillin-resistant Staphylococcus epidermidis; format: functional
[19] = test system: Staphylococcus epidermidis; assay: Antibacterial activity against methicillin-sensitive Staphylococcus epidermidis; format: functional
[20] = test system: Staphylococcus haemolyticus; assay: Antibacterial activity against Staphylococcus haemolyticus; format: functional
[21] = test system: Staphylococcus saprophyticus; assay: Antibacterial activity against Staphylococcus saprophyticus; format: functional
Staphylococcus [22] = assay: Antibacterial activity against coagulase-negative Staphylococcus; format: functional
Staphylococcus [23] = assay: Antibacterial activity against beta-lactamase-negative Staphylococcus; format: functional
Enterococcus faecalis [24] = assay: Bacteriostatic activity against vancomycin-sensitive Enterococcus faecalis; format: functional
Enterococcus faecium [25] = assay: Bacteriostatic activity against vancomycin-sensitive Enterococcus faecium; format: functional
Enterococcus = assay: Bacteriostatic activity against vancomycin-sensitive Enterococcus; format: functional
Enterococcus faecium [26] = assay: Bacteriostatic activity against vancomycin-resistant Enterococcus faecium; format: functional
Streptococcus pneumoniae [27] = assay: Bactericidal activity against penicillin intermediate-sensitive Streptococcus pneumoniae; format: functional
Streptococcus pneumoniae [28] = assay: Bactericidal activity against penicillin-sensitive Streptococcus pneumoniae; format: functional
Streptococcus pneumoniae [29] = assay: Bactericidal activity against penicillin-resistant Streptococcus pneumoniae; format: functional
Streptococcus pyogenes [30] = assay: Antibacterial activity against Streptococcus pyogenes; format: functional
Streptococcus agalactiae = assay: Antibacterial activity against Streptococcus agalactiae; format: functional
[31] = test system: Streptococcus dysgalactiae subsp. equisimilis; assay: Antibacterial activity against Streptococcus equisimilis; format: functional
Streptococcus mitis = assay: Antibacterial activity against Streptococcus mitis; format: functional
[32] = test system: Streptococcus constellatus; assay: Antibacterial activity against Streptococcus constellatus; format: functional
Streptococcus anginosus = assay: Antibacterial activity against Streptococcus anginosus; format: functional
Streptococcus sanguinis = assay: Antibacterial activity against Streptococcus sanguinis; format: functional
Staphylococcus aureus [33] = assay: Antibacterial activity against methicillin-resistant Staphylococcus aureus by agar dilution method; format: functional; method in brief: as §1
Staphylococcus aureus [34] = assay: Antibacterial activity against linezolid-resistant Staphylococcus aureus isolate 4184; format: functional
Staphylococcus aureus [35] = assay: Antibacterial activity against methicillin-sensitive Staphylococcus aureus ATCC 29213; format: functional
Streptococcus pyogenes [36] = assay: Antibacterial activity against Streptococcus pyogenes isolate 556; format: functional
Staphylococcus aureus [37] = assay: Antibacterial activity against methicillin-sensitive Staphylococcus aureus ATCC 29213 in po dosed mouse systemic infection model; format: functional; details: ATCC 29213, po
Staphylococcus aureus [38] = assay: Antibacterial activity against methicillin-resistant Staphylococcus aureus isolate 0612 in po dosed mouse systemic infection model; format: functional; details: isolate 0612, po
Staphylococcus aureus [39] = assay: Antibacterial activity against methicillin-resistant Staphylococcus aureus isolate 0605 in po dosed mouse systemic infection model; format: functional; details: isolate 0605, po
Staphylococcus aureus [40] = assay: Antibacterial activity against methicillin-sensitive Staphylococcus aureus isolate 15 in po dosed mouse systemic infection model; format: functional; details: isolate 15, po
Streptococcus pneumoniae [41] = assay: Antibacterial activity against penicillin intermediate-sensitive Streptococcus pneumoniae ATCC 49619 clinical isolate in po dosed mouse systemic infection model; format: functional; details: ATCC 49619, po
Streptococcus pneumoniae [42] = assay: Antibacterial activity against penicillin-sensitive Streptococcus pneumoniae isolate 0806 in po dosed mouse systemic infection model; format: functional; details: isolate 0806, po
Streptococcus pneumoniae [43] = assay: Antibacterial activity against penicillin-resistant Streptococcus pneumoniae isolate 0613 in po dosed mouse systemic infection model; format: functional; details: isolate 0613, po
Enterococcus faecalis [44] = assay: Antibacterial activity against vancomycin-sensitive Enterococcus faecalis ATCC 29212 in po dosed mouse systemic infection model; format: functional; details: ATCC 29212, po
Enterococcus faecalis [45] = assay: Antibacterial activity against vancomycin-resistant Enterococcus faecalis isolate EFL 4041 in po dosed mouse systemic infection model; format: functional; details: isolate EFL 4041, po
Enterococcus faecalis [46] = assay: Antibacterial activity against vancomycin-sensitive/high-level gentamycin-resistant Enterococcus faecalis isolate HH22 in po dosed mouse systemic infection model; format: functional; details: EnGen0297, po
Streptococcus pyogenes [47] = assay: Antibacterial activity against Streptococcus pyogenes isolate 556 in po dosed mouse systemic infection model; format: functional; details: isolate 556, po

MIC (Staphylococcus aureus [1]): 0.5 µg/mL (≈ 1.81 µM)
Compound: CC(=O)NC[C@H]1CN(c2ccc(C(C)=O)cc2)C(=O)O1 [DUP-721]

Compound: CC(=O)NC[C@H]1CN(c2ccc(N3CCOCC3)c(F)c2)C(=O)O1 [LINEZOLID]
Activity (Rattus norvegicus [2]): 1.9 ×10⁹ /L
Activity (Rattus norvegicus [3]): 5.52 ×10¹² /L
Activity (Rattus norvegicus [4]): 112.8 g/L
Activity (Rattus norvegicus [5]): 30.18%
Activity (Rattus norvegicus [6]): 54.74 fL
Activity (Rattus norvegicus [7]): 20.52 pg
Activity (Rattus norvegicus [8]): 487.4 ×10⁹ /L
Activity (Rattus norvegicus [9]): 13%
Activity (Rattus norvegicus [10]): 86.2%
Activity (Rattus norvegicus [11]): 1.64%
IC50 [12]: 24 µM
MIC90 (Staphylococcus aureus [13]): 8 µg/mL (≈ 23.7 µM)
ED50 (Staphylococcus aureus [14]): 6.3 mg/kg
IC50 [15]: 6.3 µg/mL (≈ 18.7 µM)
MIC90 (Staphylococcus aureus [16]): 2 µg/mL (≈ 5.93 µM)
MIC50 (Staphylococcus aureus [17]): 1 µg/mL (≈ 2.96 µM)
MIC90 (Staphylococcus aureus [17]): 1 µg/mL (≈ 2.96 µM)
MIC50 [18]: 0.5 µg/mL (≈ 1.48 µM)
MIC90 [18]: 1 µg/mL (≈ 2.96 µM)
MIC50 [19]: 0.5 µg/mL (≈ 1.48 µM)
MIC90 [19]: 0.5 µg/mL (≈ 1.48 µM)
MIC [20]: 0.5 µg/mL (≈ 1.48 µM)
MIC50 [20]: 0.5 µg/mL (≈ 1.48 µM)
MIC90 [20]: 1 µg/mL (≈ 2.96 µM)
MIC50 [21]: 1 µg/mL (≈ 2.96 µM)
MIC90 [21]: 1 µg/mL (≈ 2.96 µM)
MIC50 (Staphylococcus [22]): 0.5 µg/mL (≈ 1.48 µM)
MIC90 (Staphylococcus [22]): 1 µg/mL (≈ 2.96 µM)
MIC50 (Staphylococcus [23]): 0.5 µg/mL (≈ 1.48 µM)
MIC90 (Staphylococcus [23]): 1 µg/mL (≈ 2.96 µM)
MIC50 (Enterococcus faecalis [24]): 1 µg/mL (≈ 2.96 µM)
MIC90 (Enterococcus faecalis [24]): 1 µg/mL (≈ 2.96 µM)
MIC50 (Enterococcus faecium [25]): 1 µg/mL (≈ 2.96 µM)
MIC90 (Enterococcus faecium [25]): 1 µg/mL (≈ 2.96 µM)
MIC50 (Enterococcus): 1 µg/mL (≈ 2.96 µM)
MIC90 (Enterococcus): 1 µg/mL (≈ 2.96 µM)
MIC (Enterococcus faecium [26]): 1 µg/mL (≈ 2.96 µM)
MIC50 (Enterococcus faecium [26]): 1 µg/mL (≈ 2.96 µM)
MIC90 (Enterococcus faecium [26]): 1 µg/mL (≈ 2.96 µM)
MIC50 (Streptococcus pneumoniae [27]): 0.5 µg/mL (≈ 1.48 µM)
MIC90 (Streptococcus pneumoniae [27]): 0.5 µg/mL (≈ 1.48 µM)
MIC50 (Streptococcus pneumoniae [28]): 0.5 µg/mL (≈ 1.48 µM)
MIC90 (Streptococcus pneumoniae [28]): 1 µg/mL (≈ 2.96 µM)
MIC50 (Streptococcus pneumoniae [29]): 0.5 µg/mL (≈ 1.48 µM)
MIC90 (Streptococcus pneumoniae [29]): 0.5 µg/mL (≈ 1.48 µM)
MIC50 (Streptococcus pyogenes [30]): 1 µg/mL (≈ 2.96 µM)
MIC90 (Streptococcus pyogenes [30]): 1 µg/mL (≈ 2.96 µM)
MIC (Streptococcus agalactiae): 1 µg/mL (≈ 2.96 µM)
MIC50 (Streptococcus agalactiae): 1 µg/mL (≈ 2.96 µM)
MIC90 (Streptococcus agalactiae): 1 µg/mL (≈ 2.96 µM)
MIC [31]: 0.5 µg/mL (≈ 1.48 µM)
MIC50 [31]: 0.5 µg/mL (≈ 1.48 µM)
MIC90 [31]: 1 µg/mL (≈ 2.96 µM)
MIC50 (Streptococcus mitis): 1 µg/mL (≈ 2.96 µM)
MIC90 (Streptococcus mitis): 1 µg/mL (≈ 2.96 µM)
MIC50 [32]: 1 µg/mL (≈ 2.96 µM)
MIC90 [32]: 1 µg/mL (≈ 2.96 µM)
MIC50 (Streptococcus anginosus): 0.5 µg/mL (≈ 1.48 µM)
MIC90 (Streptococcus anginosus): 1 µg/mL (≈ 2.96 µM)
MIC (Streptococcus sanguinis): 0.06 µg/mL (≈ 0.178 µM)
MIC50 (Staphylococcus aureus [33]): 1 µg/mL (≈ 2.96 µM)
MIC90 (Staphylococcus aureus [33]): 1 µg/mL (≈ 2.96 µM)
MIC (Staphylococcus aureus [34]): > 16 µg/mL
MIC (Staphylococcus aureus [35]): 1 µg/mL (≈ 2.96 µM)
MIC (Streptococcus pyogenes [36]): 1 µg/mL (≈ 2.96 µM)
ED50 (Staphylococcus aureus [37]): 9 mg/kg
ED50 (Staphylococcus aureus [38]): 8.7 mg/kg
ED50 (Staphylococcus aureus [39]): 10.2 mg/kg
ED50 (Staphylococcus aureus [40]): 5.9 mg/kg
ED50 (Streptococcus pneumoniae [41]): 8.17 mg/kg
ED50 (Streptococcus pneumoniae [42]): 16.8 mg/kg
ED50 (Streptococcus pneumoniae [43]): 9.3 mg/kg
ED50 (Enterococcus faecalis [44]): 13.4 mg/kg
ED50 (Enterococcus faecalis [45]): 6 mg/kg
ED50 (Enterococcus faecalis [46]): 5.6 mg/kg
ED50 (Streptococcus pyogenes [47]): 7.8 mg/kg
